Values after ≈ are worked out from the molar mass of the structure shown.
Legend:
[1] = molecular target: T1, Transient receptor potential cation channel subfamily V member 4 (Homo sapiens, UniProt Q9HBA0); assay: Antagonist activity at TRPV4 (unknown origin)
[2] = Clearance adjusted for unbound fraction in Sprague-Dawley rat at 1 mg/kg, iv administered as 30 mins infusion by LC/MS/MS analysis; assay type: ADME, organism-based; conditions: in vivo, 0.5 h
[3] = Clearance in Sprague-Dawley rat at 1 mg/kg, iv administered as 30 mins infusion by LC/MS/MS analysis; assay type: ADME, organism-based; conditions: in vivo
[4] = Volume of distribution at steady state in Sprague-Dawley rat at 1 mg/kg, iv or 2 mg/kg, po by LC/MS/MS analysis; assay type: ADME, organism-based; conditions: in vivo, read-out: Vdss
[5] = MRT in Sprague-Dawley rat at 1 mg/kg, iv or 2 mg/kg, po by LC/MS/MS analysis; assay type: ADME, organism-based; conditions: in vivo
[6] = Oral bioavailability in Sprague-Dawley rat at 2 mg/kg by LC/MS/MS analysis; assay type: ADME, organism-based; conditions: in vivo
[7] = molecular target: T1, Transient receptor potential cation channel subfamily V member 4; assay: Antagonist activity at human TRPV4 expressed in BHK/AC9 cells assessed as inhibition of GSK634775-induced […] pre-incubated for 10 mins followed by agonist addition by Fluo-4-AM dye-based FLIPR assay; assay type: cell-based
[8] = Lipophilicity, chromatographic hydrophobicity index of the compound in immobilized artificial membrane
[9] = molecular target: Voltage-gated inwardly rectifying potassium channel KCNH2 (Homo sapiens, UniProt Q12809); assay: Inhibition of human ERG expressed in CHO cells by Qpatch assay
[10] = Kinetic aqueous solubility of the compound by chemiluminescence nitrogen detection analysis; conditions: buffer
[11] = molecular target: Transient receptor potential cation channel subfamily V member 4 (Rattus norvegicus, UniProt Q9ERZ8); assay: Antagonist activity at rat TRPV4 expressed in BHK/AC9 cells assessed as inhibition of GSK634775-induced […] pre-incubated for 10 mins followed by agonist addition by Fluo-4-AM dye-based FLIPR assay; assay type: cell-based
[12] = Fraction unbound in Sprague-Dawley rat heart failure-induced pulmonary edema model at 0.09 to 0.78 mg/kg, iv bolus loading dose followed by 0.07 to 0.6 ug/kg/min, iv continuous infusion dose for 60 mins; assay type: ADME, organism-based; conditions: in vivo
Rattus norvegicus [13] = assay: (§1) Reversal of heart failure-induced pulmonary edema in Sprague-Dawley rat assessed as inhibition of GSK1016790A-induced increase in lung wet weight to body weight ratio at 0.09 to 0.78 mg/kg, iv bolus loading dose followed by 0.07 to 0.6 ug/kg/min, iv continuous infusion dose for 60 mins prior to agonist administration; assay type: functional, organism-based
In short: (§2)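 Rats given vehicle or antagonist by i.v. infusion, then agonist GSK1016790A i.v. at 10 µg/kg/min for 10 min (100 µg/kg total). Edema scored as wet lung weight/body weight ratio against naïve animals; inhibition computed from the agonist response; mean ± SEM.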

Cytochrome P450 3A4 [14] = molecular target: T2, Cytochrome P450 3A4 (Homo sapiens, UniProt P08684); assay: Reversible inhibition of CYP3A4 (unknown origin) in presence of NADPH by vivid red substrate-based assay
HepG2 [15] = assay: Induction of phospholipidosis in human HepG2 cells after 72 hrs by fluorescence assay; assay type: cell-based; conditions: hepg2, 72 h
[16] = Plasma concentration in Sprague-Dawley rat heart failure-induced pulmonary edema model at 0.09 mg/kg, iv bolus loading dose followed by 0.07 ug/kg/min, iv continuous infusion dose for 60 mins; assay type: ADME, organism-based
[17] = Plasma concentration in Sprague-Dawley rat heart failure-induced pulmonary edema model at 0.26 mg/kg, iv bolus loading dose followed by 0.2 ug/kg/min, iv continuous infusion dose for 60 mins; assay type: ADME, organism-based
[18] = Plasma concentration in Sprague-Dawley rat heart failure-induced pulmonary edema model at 0.78 mg/kg, iv bolus loading dose followed by 0.6 ug/kg/min, iv continuous infusion dose for 60 mins; assay type: ADME, organism-based
Rattus norvegicus [19] = assay: as §1, with “0.26” for “0.09 to 0.78”, “0.2” for “0.07 to 0.6”, “administration relative to control” for “administration”; assay type: functional; in short: as §2
Cytochrome P450 3A4 [20] = molecular target: T2, Cytochrome P450 3A4; conditions: 100 µM
[21] = pH 10.5 – pH 7.4
[22] = molecular target: T1, Transient receptor potential cation channel subfamily V member 4; assay: Antagonist activity at human TRPV4 expressed in HEK cells assessed as inhibition of GSK634775-induced […] pre-incubated for 10 mins followed by agonist addition by Fluo-4-AM dye-based FLIPR assay; assay type: cell-based
In short: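 TRPV4 from human recombinant channels in HEK cells; block of calcium mobilization evoked by agonist GSK634775, read on a fluorescent imaging plate reader; reported potency is an average of repeat determinations.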

[23] = Metabolic stability in rat liver microsomes assessed as parent compound remaining after 30 mins; assay type: ADME, Microsome; conditions: read-out: Stability
In short: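 Rat liver microsomes incubated 30 min with glutathione for trapping; parent remaining measured.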

[24] = molecular target: T1, Transient receptor potential cation channel subfamily V member 4; assay: Antagonist activity at human TRPV4 expressed in HEK cells assessed as inhibition of GSK634775-induced Ca2+ influx by FLIPR assay; assay type: cell-based
[25] = Permeability of the compound by PAMPA; assay type: ADME; conditions: read-out: permeability
HepG2 [26] = assay: Induction of phospholipidosis in human HepG2 cells after 72 hrs by fluorescence assay relative to control; assay type: cell-based; conditions: hepg2, 72 h

T1 sequence (Q9HBA0 whole entry, the tested form may be a part): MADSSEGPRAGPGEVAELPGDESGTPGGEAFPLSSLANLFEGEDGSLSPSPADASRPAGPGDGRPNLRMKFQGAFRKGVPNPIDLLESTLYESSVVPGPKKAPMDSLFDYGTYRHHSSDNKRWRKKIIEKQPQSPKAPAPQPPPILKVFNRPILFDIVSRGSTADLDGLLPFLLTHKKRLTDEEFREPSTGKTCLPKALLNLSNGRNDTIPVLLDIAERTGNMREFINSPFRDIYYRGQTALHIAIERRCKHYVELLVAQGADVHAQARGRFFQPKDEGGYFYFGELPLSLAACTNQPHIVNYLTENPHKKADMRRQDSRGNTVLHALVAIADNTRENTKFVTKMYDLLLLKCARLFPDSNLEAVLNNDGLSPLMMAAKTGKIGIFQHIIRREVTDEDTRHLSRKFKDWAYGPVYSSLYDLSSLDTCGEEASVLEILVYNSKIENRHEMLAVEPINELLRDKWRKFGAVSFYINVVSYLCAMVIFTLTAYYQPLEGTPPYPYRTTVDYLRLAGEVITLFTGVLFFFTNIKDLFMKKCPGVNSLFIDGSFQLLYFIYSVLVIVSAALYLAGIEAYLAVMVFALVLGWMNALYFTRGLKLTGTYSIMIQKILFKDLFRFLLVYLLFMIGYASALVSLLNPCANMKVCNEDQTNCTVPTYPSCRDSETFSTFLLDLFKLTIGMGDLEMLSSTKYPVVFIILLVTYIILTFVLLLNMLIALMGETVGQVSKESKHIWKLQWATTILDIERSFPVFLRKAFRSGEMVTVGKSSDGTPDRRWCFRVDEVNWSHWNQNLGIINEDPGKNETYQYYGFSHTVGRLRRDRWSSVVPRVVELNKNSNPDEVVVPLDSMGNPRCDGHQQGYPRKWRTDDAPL
T2 sequence (P08684 whole entry): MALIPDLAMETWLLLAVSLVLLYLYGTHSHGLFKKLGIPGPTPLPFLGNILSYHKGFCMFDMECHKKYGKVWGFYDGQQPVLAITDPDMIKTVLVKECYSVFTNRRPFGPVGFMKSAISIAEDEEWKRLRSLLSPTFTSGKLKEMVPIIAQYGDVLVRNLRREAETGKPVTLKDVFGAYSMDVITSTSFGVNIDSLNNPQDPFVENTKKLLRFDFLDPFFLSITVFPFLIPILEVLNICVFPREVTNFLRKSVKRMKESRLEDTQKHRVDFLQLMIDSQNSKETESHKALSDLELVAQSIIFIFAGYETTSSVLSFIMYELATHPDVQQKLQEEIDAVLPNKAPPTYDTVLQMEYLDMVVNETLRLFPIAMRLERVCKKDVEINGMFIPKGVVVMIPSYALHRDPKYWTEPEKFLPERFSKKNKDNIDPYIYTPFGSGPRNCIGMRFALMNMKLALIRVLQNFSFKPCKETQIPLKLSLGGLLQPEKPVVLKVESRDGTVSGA
Chain of Voltage-gated inwardly rectifying potassium channel KCNH2 (Q12809 whole entry): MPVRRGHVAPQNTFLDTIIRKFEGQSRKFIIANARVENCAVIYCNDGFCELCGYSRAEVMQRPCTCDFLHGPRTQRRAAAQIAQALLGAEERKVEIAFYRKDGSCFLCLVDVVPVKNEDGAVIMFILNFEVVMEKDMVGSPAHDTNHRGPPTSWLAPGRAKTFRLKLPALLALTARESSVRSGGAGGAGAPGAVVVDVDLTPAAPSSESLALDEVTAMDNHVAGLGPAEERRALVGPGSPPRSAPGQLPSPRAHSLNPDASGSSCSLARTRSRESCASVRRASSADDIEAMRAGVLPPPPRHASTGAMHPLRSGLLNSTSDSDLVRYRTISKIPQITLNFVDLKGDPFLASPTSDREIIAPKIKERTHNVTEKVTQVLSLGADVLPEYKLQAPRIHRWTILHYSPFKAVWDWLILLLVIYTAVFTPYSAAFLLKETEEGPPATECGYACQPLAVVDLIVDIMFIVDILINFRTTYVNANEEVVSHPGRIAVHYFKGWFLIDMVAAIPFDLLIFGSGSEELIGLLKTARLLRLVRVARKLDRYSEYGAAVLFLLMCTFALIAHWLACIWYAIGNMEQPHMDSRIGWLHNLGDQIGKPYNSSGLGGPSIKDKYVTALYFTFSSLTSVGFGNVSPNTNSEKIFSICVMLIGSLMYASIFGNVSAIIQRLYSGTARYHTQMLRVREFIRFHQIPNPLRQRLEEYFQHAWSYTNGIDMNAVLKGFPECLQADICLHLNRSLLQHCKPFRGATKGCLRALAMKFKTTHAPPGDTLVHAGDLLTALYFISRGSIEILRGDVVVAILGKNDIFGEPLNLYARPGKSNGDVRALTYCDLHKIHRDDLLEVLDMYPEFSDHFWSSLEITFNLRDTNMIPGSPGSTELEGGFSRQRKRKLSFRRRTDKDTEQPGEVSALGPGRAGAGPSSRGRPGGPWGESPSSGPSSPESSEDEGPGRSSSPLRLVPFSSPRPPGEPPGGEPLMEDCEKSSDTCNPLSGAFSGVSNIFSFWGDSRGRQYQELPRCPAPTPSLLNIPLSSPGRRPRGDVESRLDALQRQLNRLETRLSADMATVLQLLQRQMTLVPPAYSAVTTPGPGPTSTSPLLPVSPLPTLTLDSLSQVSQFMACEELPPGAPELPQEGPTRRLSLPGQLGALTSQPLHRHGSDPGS
Chain of Transient receptor potential cation channel subfamily V member 4 (Rattus norvegicus, UniProt Q9ERZ8) (Q9ERZ8 whole entry, the tested form may be a part): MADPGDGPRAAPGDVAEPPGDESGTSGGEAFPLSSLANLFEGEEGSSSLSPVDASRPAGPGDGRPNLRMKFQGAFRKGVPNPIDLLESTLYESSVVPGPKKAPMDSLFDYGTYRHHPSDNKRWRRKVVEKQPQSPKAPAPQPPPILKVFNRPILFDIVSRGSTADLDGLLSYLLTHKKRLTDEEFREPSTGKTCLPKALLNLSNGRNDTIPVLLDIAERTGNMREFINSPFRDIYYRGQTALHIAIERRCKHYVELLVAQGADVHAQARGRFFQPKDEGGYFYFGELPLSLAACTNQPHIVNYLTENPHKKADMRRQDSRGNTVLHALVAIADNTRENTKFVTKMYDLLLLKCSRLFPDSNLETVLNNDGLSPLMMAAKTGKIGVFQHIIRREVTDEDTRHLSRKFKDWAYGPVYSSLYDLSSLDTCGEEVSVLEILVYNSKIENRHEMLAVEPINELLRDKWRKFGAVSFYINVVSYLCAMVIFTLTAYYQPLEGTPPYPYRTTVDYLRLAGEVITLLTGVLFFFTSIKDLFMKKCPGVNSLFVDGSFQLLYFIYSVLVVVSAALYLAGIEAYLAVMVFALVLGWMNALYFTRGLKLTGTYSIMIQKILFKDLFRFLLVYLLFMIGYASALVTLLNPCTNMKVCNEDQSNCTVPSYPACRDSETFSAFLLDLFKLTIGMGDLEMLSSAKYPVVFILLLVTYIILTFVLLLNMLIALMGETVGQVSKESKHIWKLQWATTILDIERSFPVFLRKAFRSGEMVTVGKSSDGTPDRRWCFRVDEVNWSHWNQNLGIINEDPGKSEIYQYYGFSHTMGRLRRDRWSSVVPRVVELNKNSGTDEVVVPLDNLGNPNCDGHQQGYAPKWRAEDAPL

| Compound | CL free [2] [mL/min/kg] | clearance [3] [mL/min/kg] | Vd [4] [L/kg] | MRT [5] [h] | bioavailability [6] [%] | IC50 [7] [nM] | IC50 [22] [nM] | other results |
| --- | --- | --- | --- | --- | --- | --- | --- | --- |
| CC(C)(C)c1cc(N2C[C@@]3(CCC[C@](C)(Cn4cnc5ccc(C#N)cc54)C3)OC2=O)no1 | – | – | – | – | – | – | – | IC50 [1]: 7.5 nM |
| N#Cc1ccc(S(=O)(=O)N2C[C@H](S(=O)(=O)c3ccc(Cl)cn3)[C@@](O)(CN)C2)c(Cl)c1 | 1.7 | 1.7 | 0.2 | 2.2 | 56 | 0.5 | – | CHI [8]: 36; IC50 [9]: 8000 nM; solubility kinetic [10]: 500 µM (≈ 246 µg/mL); IC50 [11]: 1 nM; fraction unbound at 1 h [12]: 0.014; fIC50 (Rattus norvegicus [13]): 8.5 nM; IC50 (Rattus norvegicus [13]; Rattus norvegicus, Sprague-Dawley): 611 nM; IC50 (Cytochrome P450 3A4 [14]): 4000 nM; pMED (HepG2 [15]): < 4; concentration at 1 h [16]: 400 nM; concentration at 1 h [17]: 2100 nM; concentration at 1 h [18]: 4500 nM; inhibition (INH) (Rattus norvegicus [19]): 88%; TDI (Cytochrome P450 3A4 [20]): Not Active; ΔCHI [21]: 3.7 |
| N#Cc1ccc(S(=O)(=O)[C@H]2CN(S(=O)(=O)c3ccc(Cl)cc3Cl)C[C@@]2(O)CO)cc1F | 14 | 25 | 1.2 | 0.8 | 51 | 2 | – | remaining at 0.5 h [23]: 46% |
| O=C(NC1(c2ccccc2)CC1)c1c(CN2CCC(N3CCCCC3)CC2)c(-c2cccc(C(F)(F)F)c2)nc2cc(Br)ccc12 | – | – | – | – | – | – | – | IC50 [24]: 50 nM |
| N#Cc1ccc(O[C@H]2CN(S(=O)(=O)c3ccc(Cl)cc3Cl)C[C@@]2(O)CO)cc1 | 15 | 74 | 2.4 | 0.6 | 46 | – | – | Papp [25]: 37 ×10⁻⁶ cm/s |
| N#Cc1ccc(S(=O)(=O)[C@H]2CN(S(=O)(=O)c3ccc(Cl)cc3Cl)C[C@@H]2O)cc1 | 30 | 9 | 1.1 | 2 | 100 | – | 25 | Papp [25]: 78 ×10⁻⁶ cm/s |
| N#Cc1ccc(S(=O)(=O)N2C[C@H](S(=O)(=O)c3ccc(Cl)cn3)[C@](O)(CO)C2)c(Cl)c1 | 11 | 23 | 2 | 1.4 | 62 | – | – | – |
| N#Cc1ccc(S(=O)(=O)N2C[C@H](S(=O)(=O)c3ccc(Cl)cn3)[C@](O)(CN)C2)c(Cl)c1 | 3.8 | 12 | 1.3 | 1.9 | 64 | 0.5 | – | CHI [8]: 42; IC50 [9]: 8000 nM; solubility kinetic [10]: 500 µM (≈ 246 µg/mL); IC50 (Cytochrome P450 3A4 [14]): 300 nM; pMED (HepG2 [15]): < 4; TDI (Cytochrome P450 3A4 [20]): Not Active; ΔCHI [21]: -2.2 |
| N#Cc1ccc(O[C@H]2CN(S(=O)(=O)c3ccc(Cl)cc3Cl)C[C@@H]2O)cc1 | – | – | – | – | – | – | 32 | – |

Second part, led by results:

| CL free [2] [mL/min/kg] | clearance [3] [mL/min/kg] | Vd [4] [L/kg] | MRT [5] [h] | bioavailability [6] [%] | IC50 [7] [nM] | IC50 [22] [nM] | Compound | other results |
| --- | --- | --- | --- | --- | --- | --- | --- | --- |
| 4.8 | 52 | 3.2 | 1 | 38 | 20 | – | N#Cc1ccc(S(=O)(=O)N2C[C@H](S(=N)(=O)c3ccc(Cl)cc3)[C@](O)(CO)C2)c(Cl)c1 (some centres undefined) | – |
| – | – | – | – | – | – | 50 | N#Cc1ccc(S(=O)(=O)[C@H]2CN(S(=O)(=O)c3ccc(Cl)cc3Cl)C[C@]2(O)CO)cc1 | – |
| 7 | 82 | 2.6 | 0.5 | 25 | 2 | – | N#Cc1ccc(S(=O)(=O)[C@H]2CN(S(=O)(=O)c3ccc(Cl)cc3C#N)C[C@@]2(O)CO)cc1 | solubility kinetic [10]: 380 µM (≈ 183 µg/mL) |
| 1.2 | 22 | 4.1 | 3 | 62 | 631 | – | N#Cc1ccc(S(=O)(=O)N2C[C@H](S(=O)(=O)c3ccc(Cl)cc3)[C@](O)(CO)C2)cn1 | – |
| 9 | 25 | 2.3 | 1.7 | 100 | – | 7.9 | N#Cc1ccc(S(=O)(=O)[C@H]2CN(S(=O)(=O)c3ccc(Cl)cc3Cl)C[C@@]2(O)CO)cc1 | remaining at 0.5 h [23]: 89%; Papp [25]: 45 ×10⁻⁶ cm/s |
| 4 | 35 | 2.2 | 1 | 15 | 3.2 | – | N#Cc1ccc(S(=O)(=O)[C@H]2CN(S(=O)(=O)c3ccc(C#N)cc3Cl)C[C@@]2(O)CO)cc1 | Papp [25]: 35 ×10⁻⁶ cm/s; solubility kinetic [10]: 400 µM (≈ 193 µg/mL) |
| 66 | 310 | 3.6 | 0.2 | 8 | 20 | – | N#Cc1ccc(S(=O)(=O)N2C[C@H](S(=O)(=O)c3ccc(Cl)cc3)[C@](O)(CO)C2)c(C(F)(F)F)n1 | – |
| 8.9 | 48 | 2.7 | 0.9 | 80 | 40 | – | N#Cc1ccc(S(=N)(=O)N2C[C@H](S(=O)(=O)c3ccc(Cl)cc3)[C@](O)(CO)C2)c(Cl)c1 (some centres undefined) | – |
| – | – | – | – | – | – | 1590 | N#Cc1ccc(S(=O)(=O)[C@@H]2CN(S(=O)(=O)c3ccc(Cl)cc3Cl)C[C@@]2(O)CO)cc1 | – |
| 2.7 | 12 | 4 | 5.7 | 22 | – | – | N#Cc1ccc(S(=O)(=O)N2C[C@H](S(=O)(=O)c3ccc(Cl)cc3)[C@](O)(CN)C2)c(Cl)c1 | pMED (HepG2 [15]): 4.7; Activity (HepG2 [26]): 425% |
| – | – | – | – | – | – | 159 | N#Cc1ccc(S(=O)(=O)[C@@H]2CN(S(=O)(=O)c3ccc(Cl)cc3Cl)C[C@]2(O)CO)cc1 | – |

Source: ChEMBL document CHEMBL4382258, “Design and Optimization of Sulfone Pyrrolidine Sulfonamide Antagonists of Transient Receptor Potential Vanilloid-4 with in Vivo Activity in a Pulmonary Edema Model” (J Med Chem, 2018)
